Source: ChEMBL document CHEMBL4689842, “EUbOPEN Chemogenomics Library wave 1” (2021)

System: Fibroblast
Test: Multiplex assay against human fibroblast
Format: toxicity, cell-based
Procedure, shortened: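 Per cents of healthy-nucleus cells form the tubulin, mitochondrial-mass and membrane-permeability phenotype values. Live cells were stained at seeding with Hoechst33342, BioTracker Green Microtubule Cytoskeleton Dye, MitoTracker Red and Annexin V Alexa Fluor 680. After compound addition they were imaged on a CQ1 microscope at 37°C and 5% CO2, and CellPathfinder machine-learning gating split them into Hoechst high-intensity objects or normal cells, normal cells into healthy, pyknosed or fragmented nuclei, and pyknosed cells into mitotic or apoptotic.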

[1] = 12 h, 1 µM, compound concentration 1 uM, replicate 1
[2] = 12 h, 1 µM, compound concentration 1 uM, replicate 2
[3] = 12 h, 10 µM, compound concentration 10 uM, replicate 1
[4] = 12 h, 10 µM, compound concentration 10 uM, replicate 2
[5] = 24 h, 1 µM, compound concentration 1 uM, replicate 1
[6] = 24 h, 1 µM, compound concentration 1 uM, replicate 2
[7] = 24 h, 10 µM, compound concentration 10 uM, replicate 1
[8] = 24 h, 10 µM, compound concentration 10 uM, replicate 2
[9] = 48 h, 1 µM, compound concentration 1 uM, replicate 1
[10] = 48 h, 1 µM, compound concentration 1 uM, replicate 2
[11] = 48 h, 10 µM, compound concentration 10 uM, replicate 1
[12] = 48 h, 10 µM, compound concentration 10 uM, replicate 2

CCc1ccc(OCc2ccccc2C(=O)Nc2ccc3nc(C)cc(N)c3c2)cc1.Cl
Population Apoptotic (%) [1]: 67% | Population Fragmented Nuclei (%) [1]: 31% | Population Healthy Nuclei (%) [1]: 33% | Population Hoechst High Intensity Objects (%) [1]: 11% | Population Membrane Permeable-Phenotype (%) [1]: 9% | Population Mitochondria Different-Phenotype (%) [1]: 44% | Population Mitotic Cells (%) [1]: 32% | Population Normal (%) [1]: 88% | Population Pyknosed Nuclei (%) [1]: 35% | Population Tubulin-Different-Phenotype (%) [1]: 63% | Total Cell Count [1]: 177 | Population Apoptotic (%) [2]: 71% | Population Fragmented Nuclei (%) [2]: 33% | Population Hoechst High Intensity Objects (%) [2]: 16% | Population Membrane Permeable-Phenotype (%) [2]: 28% | Population Mitochondria Different-Phenotype (%) [2]: 92% | Population Mitotic Cells (%) [2]: 28% | Population Normal (%) [2]: 84% | Population Pyknosed Nuclei (%) [2]: 33% | Population Tubulin-Different-Phenotype (%) [2]: 85% | Total Cell Count [2]: 68 | Population Apoptotic (%) [3]: 26% | Population Fragmented Nuclei (%) [3]: 15% | Population Healthy Nuclei (%) [3]: 18% | Population Hoechst High Intensity Objects (%) [3]: 22% | Population Membrane Permeable-Phenotype (%) [3]: 16% | Population Mitochondria Different-Phenotype (%) [3]: 55% | Population Mitotic Cells (%) [3]: 73% | Population Normal (%) [3]: 77% | Population Pyknosed Nuclei (%) [3]: 65% | Population Tubulin-Different-Phenotype (%) [3]: 88% | Total Cell Count [3]: 125 | Population Apoptotic (%) [4]: 76% | Population Fragmented Nuclei (%) [4]: 8% | Population Healthy Nuclei (%) [4]: 14% | Population Hoechst High Intensity Objects (%) [4]: 12% | Population Membrane Permeable-Phenotype (%) [4]: 100% | Population Mitochondria Different-Phenotype (%) [4]: 100% | Population Mitotic Cells (%) [4]: 23% | Population Normal (%) [4]: 87% | Population Pyknosed Nuclei (%) [4]: 77% | Population Tubulin-Different-Phenotype (%) [4]: 100% | Total Cell Count [4]: 50 | Population Apoptotic (%) [5]: 79% | Population Fragmented Nuclei (%) [5]: 32% | Population Healthy Nuclei (%) [5]: 22% | Population Hoechst High Intensity Objects (%) [5]: 13% | Population Membrane Permeable-Phenotype (%) [5]: 10% | Population Mitochondria Different-Phenotype (%) [5]: 60% | Population Mitotic Cells (%) [5]: 20% | Population Normal (%) [5]: 86% | Population Pyknosed Nuclei (%) [5]: 45% | Population Tubulin-Different-Phenotype (%) [5]: 86% | Total Cell Count [5]: 158 | Population Apoptotic (%) [6]: 83% | Population Fragmented Nuclei (%) [6]: 25% | Population Healthy Nuclei (%) [6]: 28% | Population Hoechst High Intensity Objects (%) [6]: 17% | Population Membrane Permeable-Phenotype (%) [6]: 27% | Population Mitochondria Different-Phenotype (%) [6]: 90% | Population Mitotic Cells (%) [6]: 16% | Population Normal (%) [6]: 82% | Population Pyknosed Nuclei (%) [6]: 46% | Population Tubulin-Different-Phenotype (%) [6]: 63% | Total Cell Count [6]: 92 | Population Apoptotic (%) [7]: 40% | Population Fragmented Nuclei (%) [7]: 25% | Population Healthy Nuclei (%) [7]: 48% | Population Hoechst High Intensity Objects (%) [7]: 50% | Population Membrane Permeable-Phenotype (%) [7]: 16% | Population Mitochondria Different-Phenotype (%) [7]: 37% | Population Mitotic Cells (%) [7]: 60% | Population Normal (%) [7]: 49% | Population Pyknosed Nuclei (%) [7]: 25% | Population Tubulin-Different-Phenotype (%) [7]: 97% | Total Cell Count [7]: 155 | Population Apoptotic (%) [8]: 70% | Population Fragmented Nuclei (%) [8]: 15% | Population Healthy Nuclei (%) [8]: 38% | Population Hoechst High Intensity Objects (%) [8]: 31% | Population Membrane Permeable-Phenotype (%) [8]: 47% | Population Mitochondria Different-Phenotype (%) [8]: 94% | Population Mitotic Cells (%) [8]: 30% | Population Normal (%) [8]: 68% | Population Pyknosed Nuclei (%) [8]: 45% | Population Tubulin-Different-Phenotype (%) [8]: 94% | Total Cell Count [8]: 47 | Population Apoptotic (%) [9]: 90% | Population Fragmented Nuclei (%) [9]: 46% | Population Healthy Nuclei (%) [9]: 20% | Population Hoechst High Intensity Objects (%) [9]: 20% | Population Membrane Permeable-Phenotype (%) [9]: 40% | Population Mitochondria Different-Phenotype (%) [9]: 32% | Population Mitotic Cells (%) [9]: 9% | Population Normal (%) [9]: 79% | Population Pyknosed Nuclei (%) [9]: 33% | Population Tubulin-Different-Phenotype (%) [9]: 72% | Total Cell Count [9]: 157 | Population Apoptotic (%) [10]: 84% | Population Fragmented Nuclei (%) [10]: 51% | Population Healthy Nuclei (%) [10]: 25% | Population Hoechst High Intensity Objects (%) [10]: 16% | Population Membrane Permeable-Phenotype (%) [10]: 30% | Population Mitochondria Different-Phenotype (%) [10]: 55% | Population Mitotic Cells (%) [10]: 15% | Population Normal (%) [10]: 83% | Population Pyknosed Nuclei (%) [10]: 23% | Population Tubulin-Different-Phenotype (%) [10]: 70% | Total Cell Count [10]: 96 | Population Fragmented Nuclei (%) [11]: 68% | Population Healthy Nuclei (%) [11]: 28% | Population Hoechst High Intensity Objects (%) [11]: 47% | Population Membrane Permeable-Phenotype (%) [11]: 4% | Population Mitochondria Different-Phenotype (%) [11]: 68% | Population Normal (%) [11]: 52% | Population Pyknosed Nuclei (%) [11]: 2% | Population Tubulin-Different-Phenotype (%) [11]: 86% | Total Cell Count [11]: 146 | Population Apoptotic (%) [12]: 100% | Population Fragmented Nuclei (%) [12]: 86% | Population Healthy Nuclei (%) [12]: 8% | Population Hoechst High Intensity Objects (%) [12]: 39% | Population Membrane Permeable-Phenotype (%) [12]: 0% | Population Mitochondria Different-Phenotype (%) [12]: 50% | Population Mitotic Cells (%) [12]: 0% | Population Normal (%) [12]: 60% | Population Pyknosed Nuclei (%) [12]: 4% | Population Tubulin-Different-Phenotype (%) [12]: 50% | Total Cell Count [12]: 38
